From paper PMC7984436 (Clinical Pharmacology in Drug Development, 2020)
Entries after “also recorded” stand apart in the source; their conditions may differ. Where two headings read alike, the source gives them in different places.

Experiments:
[1] = assay type: in vivo, human; conditions: for Tmax: median (minimum through maximum); for Cmax: n = 22, mean ± SD; for t1/2: mean ± SD
[2] = cited from earlier work; for elimination half-life: background statement for the sampling period, no reference given
CYP3A [3] = conditions: oral contraceptives that are substrates of CYP3A; cited from earlier work
CYP3A [4] = conditions: cited from earlier work
CYP2B6 mRNA = conditions: in vitro, at concentrations higher than clinically relevant; cited from earlier work
[5] = cited from earlier work
[6] = test system: CYP1A2, CYP2C9, CYP2C19, or CYP2D6; conditions: chronic dosing of upadacitinib 30 mg once daily, healthy volunteers; cited from earlier work
[7] = cited from earlier work; remark: listed apart in the source
JAK1 = conditions: less potent against JAK2, JAK3, and tyrosine kinase; cited from earlier work
[8] = Safety monitoring in the phase 1 study; assay type: in vivo, human; conditions: healthy subjects
In short: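 Healthy adults aged 18-55 took part in a single-centre, open-label, two-period, single-sequence study with 24-day on-site confinement. Period 1 gave a single oral 150 mg extended-release CYP2B6 probe substrate dose after at least a 10-hour fast. Period 2 repeated that dose on day 12 of 16 days of oral test compound. Throughout, safety checks covered adverse events, physical exams, vital signs, ECG, haematology, chemistry and urinalysis.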

CYP2B6 = assay: In vivo effect of upadacitinib on CYP2B6; design: species or system human
[9] = test system: CYP enzymes (CYP1A2, CYP2B6, CYP2C8, CYP2C9, CYP2C19, CYP2D6, and CYP3A4); conditions: at clinically relevant concentrations, cited from earlier work
[10] = Study period 2, day 12: upadacitinib 30 mg once daily + bupropion 150 mg
[11] = Period 1, day 1: bupropion 150-mg single dose
[12] = Period 2, day 12: upadacitinib 30 mg once daily + bupropion 150-mg single dose
[13] = Study period 1, day 1: bupropion 150 mg alone
[14] = with upadacitinib relative to bupropion alone
[15] = with upadacitinib 30 mg once daily
[16] = with multiple doses of rifampin (broad CYP inducer)
[17] = with the strong CYP3A inhibitor ketoconazole

CC(NC(C)(C)C)C(=O)c1cccc(Cl)c1 (stereo not shown) [Bupropion, bupropion]
Tmax [1, 10]: 5.0 (3.0‐8.0) h | AUC(0-inf) ([1]; human, plasma, oral, 150 mg): 859 ng·h/mL | AUC(0-t) ([1]; human, plasma, oral, 150 mg): 869 ± 271 ng·h/mL | Cmax ([1]; human, plasma, oral, 150 mg, Cmax, Study period 1, day 1: bupropion 150 mg alone, plasma): 83.5 ± 26.2 ng/mL | elimination half-life [2]: approximately 20 hours

C[C@H]1NC(C)(C)CO[C@]1(O)c1cccc(Cl)c1 [Hydroxybupropion, hydroxybupropion]
Hydroxybupropion-to-bupropion metabolic ratio, AUCinf, central value, reference [1, 11]: 16.9 | Hydroxybupropion-to-bupropion metabolic ratio, AUCt, central value, reference [1, 11]: 16.5 | Hydroxybupropion-to-bupropion metabolic ratio, Cmax, central value, reference [1, 11]: 3.83 | Hydroxybupropion-to-bupropion metabolic ratio, AUCinf, central value, test [1, 12]: 13.2 | Hydroxybupropion-to-bupropion metabolic ratio, AUCt, central value, test [1, 12]: 13.1 | Hydroxybupropion-to-bupropion metabolic ratio, Cmax, central value, test [1, 12]: 3.45 | t1/2 [1, 13]: 25.1 ± 6.8 h | Tmax [1, 13]: 10.0 (5.0‐24.0) h | Cmax ([1]; Study period 1, day 1: bupropion 150 mg alone, plasma): 336 ± 150 ng/mL | t1/2 [1, 10]: 23.9 ± 5.6 h | Tmax [1, 10]: 10.0 (6.0‐24.0) h | Cmax ([1]; Study period 2, day 12: upadacitinib 30 mg once daily + bupropion 150 mg, plasma): 264 ± 121 ng/mL | AUCt ratio of central values, point estimate ([1]; with upadacitinib 30 mg once daily relative to bupropion alone): 0.726 | exposures (AUCinf) lower when administered with upadacitinib ([1]; with upadacitinib 30 mg once daily versus bupropion alone): 28% | Hydroxybupropion-to-bupropion metabolic ratio, AUCinf, ratio of central values, point estimate [1, 14]: 0.780 | Hydroxybupropion-to-bupropion metabolic ratio, AUCt, ratio of central values, point estimate [1, 14]: 0.790 | Hydroxybupropion-to-bupropion metabolic ratio, Cmax, ratio of central values, point estimate [1, 14]: 0.902 | elimination half-life [2]: approximately 20 hours | range of variability in hydroxybupropion exposures ([2]; inter- and intrasubject variability): 20% to 50%

C#C[C@]1(O)CC[C@H]2[C@@H]3CCc4cc(O)ccc4[C@H]3CC[C@@]21C [ethinylestradiol]
impact of upadacitinib on exposure (CYP3A [3]): no impact

C#C[C@]1(O)CC[C@H]2[C@@H]3CCC4=CC(=O)CC[C@@H]4[C@H]3CC[C@@]21CC [levonorgestrel]
impact of upadacitinib on exposure (CYP3A [3]): no impact

Cc1ncc2n1-c1ccc(Cl)cc1C(c1ccccc1F)=NC2 [midazolam]
decrease in exposures of midazolam (CYP3A [4]; chronic dosing of upadacitinib 30 mg once daily, healthy volunteers): 26% | decrease in midazolam AUC (CYP3A [4]; [15]): 26% | decrease in midazolam Cmax (CYP3A [4]; [15]): 26%

CC[C@@H]1CN(C(=O)NCC(F)(F)F)C[C@@H]1c1cnc2cnc3[nH]ccc3n12 [upadacitinib]
CYP2B6 mRNA expression (CYP2B6 mRNA): increase in CYP2B6 mRNA expression | dose eliminated unchanged in urine [5]: approximately 20% | effects on CYP1A2, CYP2C9, CYP2C19, or CYP2D6 activity [6]: no relevant effects | decrease in upadacitinib AUC [7, 16]: ~60% | decrease in upadacitinib Cmax [7, 16]: approximately 50% | increase in upadacitinib AUC [7, 17]: 75% | increase in upadacitinib Cmax [7, 17]: 70% | JAK1 inhibition (JAK1): potently inhibits | discontinuation because of adverse events ([8]; n = 22): no subject discontinued because of AEs | severity of the majority of treatment-emergent adverse events ([8]; n = 22, upadacitinib 30 mg once daily and bupropion 150 mg): mild in severity | effect on bupropion exposures (Cmax or AUC) (CYP2B6; bupropion on day 12 of 16-day upadacitinib 30 mg once daily regimen): no relevant effect | effect on pharmacokinetics of substrates metabolized by CYP2B6 (CYP2B6; upadacitinib 30 mg once daily, multiple doses): no relevant effect; also recorded: lack of relevant effect | inhibition or induction of the activity of CYP enzymes [9]: did not inhibit or induce | inhibitor or inducer of drug-metabolizing enzymes, including CYP2B6 ([9]; in vitro): not an inhibitor or inducer
